High-throughput results (PubChem)
EBNA-1 inhibitor: blocks EBNA-1 binding to DNA; inhibition, % at 14.8 µM; 300,000 tested, 0.34% active; EBNA-1 DNA binding, fluorescence polarization; in the data active means inhibition above about 28%
FGF22 binding: FGF22 (human) thermal shift binding | recombinant FGF22 thermal shift, SYPRO orange fluorescence; percent of sucrose octasulfate shift, DMSO zero | activity (Tm shift, normalised), % at 9.99 µM | 340,000 tested, 1.5% active | AID 651658;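 active means mean Tm shift, scaled 0 neutral to 100 positive control, at about 1.3% or above, every replicate too, limit read from the data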
Target sequence (Q9HCT0 whole entry, looked up): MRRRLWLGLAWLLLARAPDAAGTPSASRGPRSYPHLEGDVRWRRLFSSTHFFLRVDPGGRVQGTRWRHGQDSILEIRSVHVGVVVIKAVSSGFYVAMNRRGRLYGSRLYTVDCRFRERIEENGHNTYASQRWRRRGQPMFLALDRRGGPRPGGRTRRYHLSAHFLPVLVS
FID counter: fluorescent intercalator displacement, NS3 helicase counter-screen; DNA fluorescent intercalator displacement, fluorescence; inhibition, % at 7.9 µM; 290,000 tested, 0.17% active; in the data active means inhibition above about 37%;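 further: 0% = vehicle and 100% = reference compound; higher means more ethidium bromide displaced from hairpin DNA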
ZTA DNA inh: counter-screen for EBNA-1 inhibitors: inhibitors of Epstein-Barr virus ZTA; P03206; inhibition, % at 11 µM; 320,000 tested, 0.15% active; ZTA-DNA binding, fluorescence polarization; in the data active means inhibition above about 33%
Target sequence (P03206 whole entry, looked up): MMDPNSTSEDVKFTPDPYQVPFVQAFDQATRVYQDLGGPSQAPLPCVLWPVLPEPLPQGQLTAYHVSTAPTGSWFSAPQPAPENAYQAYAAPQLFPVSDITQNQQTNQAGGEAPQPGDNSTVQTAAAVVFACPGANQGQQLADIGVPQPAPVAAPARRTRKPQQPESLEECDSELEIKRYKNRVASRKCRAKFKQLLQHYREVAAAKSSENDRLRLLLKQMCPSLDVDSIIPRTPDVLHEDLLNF
HCV NS3 hel inh: blocks Hepatitis C virus NS3 helicase unwinding. NS3 helicase DNA unwinding, Cy5 molecular beacon fluorescence. inhibition, % at 10.9 µM. 290,000 tested, 0.56% active. AID 1800;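 active means inhibition above the mean of all tested compounds plus 3 SD, set per campaign, cut at about 35% in these data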;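 further: 0% = DMSO wells and 100% = thioflavine S control wells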
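assay system = NS3 helicase fragment of HCV | buffer or medium = MOPS pH 6.5, MgCl2, DTT, Tween20, BSA | timing = 60 min unwinding reaction at 25 °C after ATP addition | signal = Cy5 beacon fluorescence read at start and 1 h | read-out basis = % inhibition of unwinding | control set = low DMSO, high thioflavine S at 110 µM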
NR3A LBD binder: NR3A (human) ligand-binding domain modulation. NR3A LBD differential scanning fluorimetry, Tm shift; 0% = protein alone, 100% = glycine-bound protein. Tm shift relative to glycine control, % at 25 µM. 340,000 tested, 2.5% active. AID 1259313;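 active means melting temperature shift of at least 10% of the positive control shift, at one fixed dose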
An asterisk follows results filed as active; x = no result shown. Shown are actives, neighbours in structure and some others; about 3.6% of the full set was active somewhere.

SMILES | EBNA-1 inhibitor | FGF22 binding | FID counter | ZTA DNA inh | HCV NS3 hel inh | NR3A LBD binder
C[C@@H]1CN([C@H](C)CO)C(=O)c2cc(NC(=O)CCCN(C)C)ccc2O[C@@H](C)CCCCO[C@H]1CN(C)Cc1ccc(C(F)(F)F)cc1 | x | 0 | x | x | x | x
CC(C)CSc1n[nH]c(=S)s1 | -3 | 43* | 13 | 17 | 8 | 2
Cc1ccsc1C=Nc1ccc(O)cc1 | -2 | x | 2 | 38* | 24 | -1
Cc1cc(OCc2cc(C(=O)N3CCCCCC3)no2)cc(C)c1Cl | 6 | 0 | -37 | 7 | 7 | 11*
O=C(NN=Cc1ccc2c(c1)OCO2)c1ccccc1 | x | 0 | x | x | x | -1
Cc1nc2ccc(NC(=O)c3ccccc3)cc2s1 | 16 | 1 | -4 | -1 | 1 | -27
CCCc1cc(C(N)=S)ccn1 | -12 | 0 | -7 | -21 | 23 | 12*
CC1CCc2c(sc(Nc3nc4c(F)cccc4s3)c2C(N)=O)C1 (stereo not given) | 11 | x | -17 | 2 | 31 | 12*
Cc1noc(C)c1NC(=O)N(C)C[C@@H]1Oc2ccc(NC(=O)Nc3ccccc3)cc2CC(=O)N([C@@H](C)CO)C[C@H]1C | x | 0 | x | x | x | x
CCCNC(=O)N(C)C[C@@H]1Oc2ncc(C#CCc3ccccc3)cc2C(=O)N([C@@H](C)CO)C[C@@H]1C | x | 0 | x | x | x | x
O=C(Nc1cccc(Cl)c1)Nc1nnc(CC2=CCCCC2)s1 | 0 | 0 | 2 | 8 | -11 | 29*
O=C1CSCN1c1ccc(Cl)c(Cl)c1 | -11 | 43* | -5 | -3 | -7 | -1
N#Cc1ccc(C(=O)Nc2cc(S(=O)(=O)Nc3ccc(Cl)cc3)ccc2N2CCCCC2)cc1 | -12 | x | -5 | 3 | -15 | 22*
CC(On1nnc2ccccc21)C(=O)N1CCN(Cc2ccccc2)CC1 (stereo not given) | 5 | 43* | -9 | 2 | -1 | -1
CO[C@@H]1CN(C)C(=O)c2cc(NC(=O)C3CC3)ccc2OC[C@@H](C)N(C(=O)c2cccnc2)C[C@@H]1C | x | 0 | x | x | x | x
O=C(O)CSc1nnnn1C1CCCCC1 | 7 | 43* | 4 | 12 | -1 | -3
Cc1cccc2c1CC(C)(C)N=C2C1=C(O)CCCC1=O | -7 | x | -2 | 1 | -4 | 14*
COc1ccccc1-c1ccc2c(c1)[C@H]1[C@H](CCN1S(=O)(=O)c1cccc(C)c1)[C@H](CO)N2 | x | 0 | x | x | x | x
O=C(C1CCOCC1)N1C[C@@H]2[C@H](c3ccccc31)[C@@H](CO)N2C(=O)Nc1ccccc1F | x | 0 | x | x | x | x
C[C@H](CO)N1C[C@H](C)[C@@H](CN(C)S(=O)(=O)c2ccc(Cl)cc2)Oc2c(NC(=O)CCCCCC(=O)Nc3ccccc3N)cccc2C1=O | x | 0 | x | x | x | x
c1cc2c3c(cccc3c1)C(N1CCCCCC1)=N2 | 13 | x | 13 | 18 | 9 | -3
O=C(Nc1ccccc1)N1C[C@H]2[C@@H](c3ccccc31)[C@H](CO)N2C(=O)c1cccnc1 | x | -1 | x | x | x | x
COc1ccc(OC)c(/C=C/C(=O)OCC(=O)Nc2cccc(Oc3ccccc3)c2)c1 | 14 | 0 | -10 | 10 | -11 | -6
COC(=O)c1cc(NC(C)=O)ccc1N1CCOCC1 | 4 | 43* | -4 | 16 | 5 | -1
CCN1[C@@H]2Cn3c(ccc(-c4ccccc4)c3=O)[C@H]1[C@@H](C(=O)NC1CCC1)[C@@H]2CO | x | 0 | x | x | x | x
SMILES | EBNA-1 inhibitor | FGF22 binding | FID counter | ZTA DNA inh | HCV NS3 hel inh | NR3A LBD binder
Cc1cc(N(C)/N=C/c2ccccc2)nc(-c2ccccc2O)n1 | -2 | 0 | 10 | -2 | 4 | -1
COC(=O)c1ccccc1S(=O)(=O)N1CCn2cccc2C1C (stereo not given) | -6 | 43* | -3 | 6 | 2 | 0
C[C@@H]1CN([C@@H](C)CO)S(=O)(=O)c2ccc(C#Cc3ccncc3)cc2O[C@H]1CN(C)C(=O)Nc1ccc2c(c1)OCO2 | x | 0 | x | x | x | x
C[C@H]1CCCCO[C@@H](CN(C)C(=O)Nc2ccc3c(c2)OCO3)[C@@H](C)CN([C@@H](C)CO)C(=O)c2cc(NS(=O)(=O)c3cn(C)cn3)ccc2O1 | x | 0 | x | x | x | x
CCOC(=O)c1sc2ncnc(NCC(c3cccs3)N(C)C)c2c1C (stereo not given) | -1 | x | -2 | -2 | -2 | -1
CCC(C)Nc1nc(Cl)nc(NCCOc2ccccc2)n1 (stereo not given) | 0 | 0 | -19 | -18 | 6 | 13*
COc1ccc(Cl)cc1NC(=S)Nc1ccc(Cl)cn1 | 4 | 42 | 0 | 3 | -9 | 16*
CCOC(=O)c1nn(-c2ccc(Cl)cc2)c2nnc(Cc3ccccc3)c(=O)n12 | 6 | x | -5 | -5 | 10 | 10*
C[C@@H]1CN([C@@H](C)CO)C(=O)c2cc(-c3cccc(F)c3)cnc2O[C@@H]1CN(C)C(=O)c1cnccn1 | x | 0 | x | x | x | x
Cc1cc(C(=O)N/N=C/c2ccc(OC(=O)c3ccccc3Br)cc2)n[nH]1 | 14 | 43 | -1 | 20 | 5 | 12*
CC(=O)Nc1ccc(N=Cc2c(O)ccc3ccccc23)cc1 | 7 | 0 | -1 | -4 | 5 | 39*
CCOC(=O)Nc1ccccc1C(=O)Nc1cc(C)cc(C)c1 | -4 | 0 | -9 | -13 | 6 | -6
C#CCOCCOCCOCCNc1nc(N2CCN(C(=O)C(Cc3ccc(O)cc3)n3cc(C(N)C(C)CC)nn3)CC2)nc(N2CCN(C(=O)C(Cc3ccc(O)cc3)n3cc(C(N)C(C)CC)nn3)CC2)n1 (stereo not given) | 1 | 0 | 40* | 6 | -77 | -2
O=C(O)c1ccccc1OC(=O)C12CC3CC(CC(C3)C1)C2 | -15 | 43* | 7 | -1 | 0 | -1
O=C(NCc1ccc2c(c1)OCO2)Nc1cccc(Cl)c1 | 1 | x | 3 | -15 | 3 | -5
CN1C(=O)/C(=C/c2cc(N=Nc3ccccc3)ccc2O)SC1=S | 5 | x | -3 | 22 | 3 | 372*
CC1CCN(S(=O)(=O)c2cccc(C(=O)Nc3nncs3)c2)CC1 | 1 | 0 | -31 | 7 | 1 | 17*
Oc1ccc(-c2nc3ccccc3s2)cc1 | -4 | 0 | -7 | 13 | 9 | 15*
Cc1ccnc(NC(c2ccccc2)c2ccc3cccnc3c2O)c1 (stereo not given) | x | -1 | x | x | x | 148*
Cc1ccc(S(=O)(=O)N[C@H]2CC[C@@H](CCNC(=O)CN3CCOCC3)O[C@H]2CO)cc1 | x | 0 | x | x | x | x
COc1ccc(Oc2ccc(N/C=C3/CCCC3=O)cc2)cc1 | -1 | 0 | -8 | -10 | -2 | 17*
Cc1ccc(NC(=O)c2cccc(C(=O)Nc3ccc(C)cc3C(=O)O)c2)c(C(=O)O)c1 | -12 | 0 | -18 | -13 | 26 | 25*
COc1cc(NC(=O)c2cc(C3CC3)on2)c(OC)cc1Cl | 3 | 0 | -4 | -5 | -5 | 14*
COc1ccc(NC(=O)CNC(=O)c2ccc([N+](=O)[O-])cc2)cc1 | 5 | 0 | 1 | -3 | -7 | 0
